The values that follow come from ChEMBL document CHEMBL1772966, “3,5-Bis(benzylidene)-1-[3-(2-hydroxyethylthio)propanoyl]piperidin-4-ones: a novel cluster of potent tumor-selective cytotoxins” (J Med Chem, 2011).

Bounds are passed on as bounds.

Data set [1] relates to HSC-2. As to the kind of experiment: Selectivity index, ratio of average CC50 for normal human cell line to CC50 for human HSC2 cells.
In data set [2] the test system is HSC-3. The data set can be described thus: Selectivity index, ratio of average CC50 for normal human cell line to CC50 for human HSC3 cells.
Data set [3] deals with CCRF-CEM. The data set can be described thus: Ratio of melphalan IC50 to compound IC50 for human CEM cells. The class given is functional.
Data set [4] is described as follows: Anticancer activity against human Molt4/C8 cells after 72 hrs. Format: functional, cell-based. Conditions: MOLT-4, 72 h.
Data set [5] has as its system CCRF-CEM. The data set can be described thus: Anticancer activity against human CEM cells after 72 hrs. Format: functional, cell-based.
A further data set deals with L1210. As to the kind of experiment: Anticancer activity against mouse L1210 cells after 48 hrs. The class given is functional, cell-based. Conditions: L1210, 48 h.
Data set [6] concerns HL-60. The data set can be described thus: Cytotoxicity against human HL60 cells after 48 hrs. The class given is functional. Conditions: HL-60, 48 h.
Data set [7] concerns HSC-2. As to the kind of experiment: Cytotoxicity against human HSC2 cells after 48 hrs. The class given is functional. Conditions: HSC-2, 48 h.
Data set [8] concerns HSC-3. As to the kind of experiment: Cytotoxicity against human HSC3 cells after 48 hrs. The class given is functional. Conditions: HSC-3, 48 h.
Data set [9] relates to HSC-4. As to the kind of experiment: Cytotoxicity against human HSC4 cells after 48 hrs. Format: functional. Conditions: HSC-4, 48 h.
Data set [10] in a line: Cytotoxicity against human HGF cells after 48 hrs. Format: cell-based.
Data set [11] relates to Mus musculus. As to the kind of experiment: Toxicity in mouse assessed as mortality at 30 to 300 mg/kg, ip after 0.5 to 4 hrs. Format: organism-based. Set-up: dose 30-300 mg/kg, route intraperitoneal. Conditions: in vivo. The procedure, abridged:
(§1)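 Mice dosed intraperitoneally at 30, 100 and 300 mg/kg; animals observed for deaths and neurological deficit at 0.5 and 4 h after injection.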

Data set [12] relates to Mus musculus. The data set can be described thus: Neurotoxicity in mouse at 30 to 300 mg/kg, ip after 0.5 to 4 hrs by rotarod method. Format: toxicity, organism-based. Set-up: dose 30-300 mg/kg, route intraperitoneal. Conditions: in vivo. The procedure, abridged:
as §1

Data set [13] deals with Rattus norvegicus. The data set can be described thus: Toxicity in rat assessed as mortality at 50 mg/kg, po measured upto 4 hrs. Format: organism-based. Set-up: dose 50 mg/kg, route oral. Conditions: in vivo. The procedure, abridged: (§2)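 Rats given a single oral dose of 50 mg/kg; monitored intermittently over 4 h for fatalities and neurological deficit.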
Data set [14] concerns Rattus norvegicus. The data set can be described thus: Neurotoxicity in rat at 50 mg/kg, po measured upto 4 hrs by rotarod method. The arrangement: dose 50 mg/kg, route oral. Conditions: in vivo. The class given is toxicity, organism-based. The procedure, abridged: as §2
A general note: Falling from the rotarod earlier than controls is read as motor impairment.

Data set [15] can be described thus: Cytotoxicity against human HPC cells after 48 hrs. The class given is cell-based.
Data set [16] is described as follows: Cytotoxicity against human HPLF cells after 48 hrs. Format: cell-based.
In data set [17] the test system is HL-60. As to the kind of experiment: Selectivity index, ratio of average CC50 for normal human cell line to CC50 for human HL-60 cells.
The subject of data set [18] is HSC-4. The data set can be described thus: Selectivity index, ratio of average CC50 for normal human cell line to CC50 for human HSC4 cells.
Data set [19] is described as follows: Toxicity in mouse harboring L1210 cells. The class given is organism-based.
Data set [20] in a line: Toxicity in mouse harboring P-388 cells. The class given is organism-based.
The test system of a further data set is HT-29. As to the kind of experiment: Anticancer activity against human HT-29 cells. Format: functional, cell-based.
In data set [21] the test system is CCRF-CEM. As to the kind of experiment: Anticancer activity against human CCRF-CEM cells. The class given is functional, cell-based.
A further data set relates to COLO 205. The data set can be described thus: Anticancer activity against human COLO205 cells. The class given is functional, cell-based.
The test system of data set [22] is HL-60. The data set can be described thus: Anticancer activity against human HL60 cells. The class given is functional, cell-based.
The next data set relates to K562. The data set can be described thus: Anticancer activity against human K562 cells. Format: functional, cell-based.
The test system of the next data set is RPMI-8226. The data set can be described thus: Anticancer activity against human RPMI8226 cells. The class given is functional, cell-based.
Data set [23] has as its system Mus musculus. As to the kind of experiment: Neurotoxicity in mouse at 30 to 300 mg/kg, ip after 0.5 hrs by rotarod method. Format: toxicity, organism-based. Conditions: in vivo. Set-up: dose 30-300 mg/kg, route intraperitoneal. The essentials: (§3)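 Mice given 30, 100 and 300 mg/kg by intraperitoneal injection; animals scored for mortality and neurotoxicity at 0.5 and 4 h after dosing.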

The subject of data set [24] is Mus musculus. As to the kind of experiment: Neurotoxicity in mouse at 30 to 300 mg/kg, ip after 4 hrs by rotarod method. Format: toxicity, organism-based. Set-up: dose 30-300 mg/kg, route intraperitoneal. Conditions: in vivo. The procedure, abridged: as §3
A further data set deals with HCT-116. As to the kind of experiment: Anticancer activity against human HCT116 cells. Format: functional, cell-based.
In the next data set the test system is HCC 2998. The data set can be described thus: Anticancer activity against human HCC2998 cells. Format: functional, cell-based.
A further data set relates to HCT-15. The data set can be described thus: Anticancer activity against human HCT15 cells. The class given is functional, cell-based.
The next data set deals with KM12. The data set can be described thus: Anticancer activity against human KM12 cells. Format: functional, cell-based.
The next data set has as its system SW-620. The data set can be described thus: Anticancer activity against human SW620 cells. The class given is functional, cell-based.

What is called IC50 is the midpoint of a concentration-inhibition curve. By CC50 is commonly meant the concentration that lowers cell viability or growth by half. The low end stands for greater toxicity to the cells, the high end for lower toxicity to the cells. Consider `Cc1ccc(/C=C2\CN(C(=O)CCSCCO)C/C(=C\c3ccc(C)cc3)C2=O)cc1`, for which the Ratio in the data set with HSC-2 [1] was 9.4; with HSC-3 [2], 4.9; with HL-60 [17], 4; in the data set with HSC-4 [18], 6.9. For the same molecule, the “Ratio IC50” value in the data set with CCRF-CEM [3] was determined as 2.3. Further, the IC50 was 1.85 µM in [4], 1.1 µM in the data set on CCRF-CEM [5] and 5.91 µM with L1210. The CC50 was determined as 2.1 µM with HL-60 [6], 0.89 µM with HSC-2 [7], 1.7 µM in the data set on HSC-3 [8] and 1.2 µM in the data set with HSC-4 [9]. Further, the figures for the CC50 at 48 h in [10], in data set [15] and in data set [16] were 9.1 µM, 7.5 µM and 8.4 µM, respectively. The Activity result in the data set on Mus musculus [11], in the data set on Mus musculus [12], in the data set on Rattus norvegicus [13] and with Rattus norvegicus [14] was “Non-toxic” in each case.
Usually LD50 stands for the dose at which mortality reaches 50%. On to `N[C@@H](Cc1ccc(N(CCCl)CCCl)cc1)C(=O)O` [MELPHALAN], for which the Ratio in the data set on HSC-2 [1] was found to be 24.1; with HSC-3 [2], 8.4; with HL-60 [17], 150; in the data set with HSC-4 [18] it was 6.6. Also, the CC50 in the data set on HL-60 [6] stood at 1.4 µM; with HSC-2 [7], 8.7 µM; in the data set with HSC-3 [8], 25 µM; with HSC-4 [9], 32 µM. In addition, the LD50 in data set [19] and in data set [20] was 21.7 mg/kg each time. Also, the IC50 in the data set with HT-29 was found to be 46.8 µM.
For the molecule `COc1ccc(/C=C2\CN(C(=O)CCSCCS(=O)(=O)O)C/C(=C\c3ccc(OC)cc3)C2=O)cc1`, the IC50 in the data set on CCRF-CEM [21] is more than 100 µM; with COLO 205, more than 100 µM; in data set [4], 156 µM; in the data set on CCRF-CEM [5], 199 µM; in the data set with L1210, 227 µM; in the data set on HL-60 [22] it was more than 100 µM. For the same molecule, the IC50 in the data set on K562 was 55 µM; with RPMI-8226, 24.5 µM; in the data set with HCT-116, 33.1 µM; in the data set on HCC 2998, 30.9 µM; in the data set with HCT-15 it was more than 100 µM; in the data set on HT-29 it was 41.7 µM. The IC50 with KM12 is 30.2 µM; with SW-620 it was 38 µM. For the same molecule, the figures for the Activity entry with Mus musculus [11], in the data set with Mus musculus [23] and in the data set on Mus musculus [24] were “Non-toxic”, “Toxic” and “Toxic”, respectively.
